# Measured values pooled from the literature.
# Compare with care: the assays were run in different laboratories.
# Target: Serine/threonine-protein kinase WNK3 (WNK3, Homo sapiens, UniProt Q9BYP7)
Compound,read-out,mode,method,concentration,quantity,value
Cc1ccc(Nc2nccc(N(C)c3ccc4c(C)n(C)nc4c3)n2)cc1S(N)(=O)=O,enzyme activity,inhibitor,,10 µM,inhibition,33%
N#CCCc1ccc2c(c1)-c1[nH]c3ccc([N+](=O)[O-])cc3c1CC(=O)N2,cell-free assay,,,0.5 µM,remaining signal,96.5%
CNC(=O)c1cc(Oc2ccc(NC(=O)Nc3ccc(Cl)c(C(F)(F)F)c3)cc2)ccn1,enzyme activity,inhibitor,,10 µM,inhibition,-4%
CCN(CC)c1ccc(C2=NNC(=O)CC2C)cc1[N+](=O)[O-] (centres unmarked),enzyme activity,inhibitor,,10 µM,remaining activity,105%
CCCOc1ccc([C@H]2[C@H](C(=O)O)[C@@H](c3ccc4c(c3)OCO4)CN2CC(=O)Nc2c(CC)cccc2CC)cc1,cell-free assay,,competition with immobilised ligand,1 µM,remaining binding,90%
Nc1ncnc2occ(-c3ccc(NC(=O)Nc4cc(C(F)(F)F)ccc4F)cc3)c12,cell-free assay,inhibitor,,20 µM,remaining signal,58%
Cc1cc(NC(=O)c2cccc(S(F)(F)(F)(F)F)c2)cc(-n2ccn3nc(-c4cccnc4)cc23)c1,cell-free assay,,competition with immobilised ligand,1 µM,remaining binding,100%
O=C(Nc1cnn(-c2csc(C(=O)NC3COC3)c2)c1)Nc1ccccc1Cl,enzyme activity,inhibitor,,5 µM,remaining activity,99.5%
O=c1nc(-c2ccccn2)sc2ccccc12,binding,,competition with immobilised ligand,1 µM,remaining binding,100%
CC(C)(C)c1nc(-c2cccc(NS(=O)(=O)c3c(F)cccc3F)c2F)c(-c2ccnc(N)n2)s1,enzyme activity,inhibitor,radiometric,1 µM,remaining activity,89%
Cc1sc(C(=O)NC2COC2)cc1-n1cc(NC(=O)Nc2c(F)cccc2Cl)cn1,enzyme activity,inhibitor,,10 µM,remaining activity,102%
COc1cc(Cl)c(C(=O)N[C@@H](CN[C@H]2CC[C@@H](N)CC2)Cc2ccc(C#N)cc2)cc1-c1ccc(CN[C@H](C)c2ccc(C)cc2)o1,enzyme activity,inhibitor,,1 µM,remaining activity,99%
Cc1ccc(NC(=O)c2ccc(C)c(C(F)(F)F)c2)cc1C#Cc1nn(C2CCC(O)CC2)c2ncnc(N)c12 (centres unmarked),cell-free assay,,,10 µM,remaining signal,39%
FC(F)(F)c1ccc2c(c1)nc(-c1cccnc1)n2C1CC1,cell-free assay,,competition with immobilised ligand,1 µM,remaining binding,100%
CCN(CC)CCNC(=O)c1c(C)[nH]c(/C=C2\C(=O)Nc3ccc(F)cc32)c1C,enzyme activity,inhibitor,,10 µM,inhibition,7%
C[C@H](c1ccnc(Nc2nc3ccc(-c4cc(N(C)C)ncn4)cc3[nH]2)c1)N1CCN(C(=O)CC(F)(F)F)CC1,cell-free assay,,competition with immobilised ligand,0.1 µM,remaining binding,100%
CCCOc1ccc(OC)c(F)c1C(=O)c1ccc(C(=O)N[C@@H]2CNC[C@H]2NC(=O)c2ccc3[nH]ncc3c2)cc1,enzyme activity,inhibitor,,10 µM,remaining activity,95%
